Results reported in PMC8628544 (Developmental cell, 2021).
Like-named read-outs stand apart in the source and are kept apart here. Blank lines part the entries; values can stand above or below the molecule they belong to.

Columns and labels:
[1] = test system: E10.5 embryo cultures of Sptlc2^f/f Cdh5^CreERT2 mice; assay: Rescue experiments using ex-vivo embryo culture; design: species or system mouse; conditions: 25 nM 1-deoxySO-BSA; 24 hours; 4-OH-TMX
In short: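 Embryos were cultured in DMEM-F12 with 15% KSR, N2, Glutamax and Pen-Strep. Medium held 1 µM 4-OH-TMX, 5 µM sphingolipid-precursor-BSA and 25 nM test compound-BSA; controls received vehicle-BSA instead. Culture ran in O2-flushed sealed 50 mL tubes on a roller at 37°C, 5% CO2, for 24 h.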

[2] = test system: human ESC-derived cardiomyocytes; assay: Cardiomyocyte differentiation of hESCs; format: cell-based; conditions: for gene expression in DKO cultures / fraction of TNNT2+ cells in DKO cultures: NR2F1/2 DKO
mouse LECs = format: cell-based
In short: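 LECs were isolated from collagenase D/dispase-digested mouse lymph nodes and grown overnight in semi-synthetic medium (DMEM, Hepes, 1% BSA, ITS-A, 1% FBS) with 1 µM sphingolipid-precursor-BSA. Deletion was induced with 0.5–1 µM 4-OH-TMX. Test compound-BSA (50–100 nM) or vehicle was added, with media renewed daily. At 24 h, cells were fixed and immunostained for NR2F2, Prox1 and […], then imaged by confocal microscopy.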

[3] = target: NR2F1(LBD)-GAL4(DBD) fusion protein (Mus musculus, UniProt Q60632); assay: NR2F1; format: cell-based; conditions: Figure S1C
NR2F2 [4] = assay: NR2F2 reporter activity in HEK-293FT cells; format: cell-based; conditions: 1 µM
In short: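 HEK-293FT cells plated at 5 x 10^4 per well the day before, then PEI-transfected in antibiotic-free DMEM with 1% FBS. Each well received reporter plasmid, NHR plasmid and a Renilla normalisation plasmid. 24 h after transfection, test compound-BSA complexes diluted in 1% FBS medium were added. Dual luciferase read-out.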

HEK-293FT cells = assay: Cell viability of HEK-293FT cells; format: cell-based, human; conditions: 1 µM
NR2F1 LBD = target: T1, NR2F1 LBD (Mus musculus, UniProt Q60632); assay: Metabolite pull-down / displacement with FLAG-tagged LBD and LC-MS; format: binding; conditions: 500 nM retinoic acid in medium
T1 sequence (Q60632 183-422): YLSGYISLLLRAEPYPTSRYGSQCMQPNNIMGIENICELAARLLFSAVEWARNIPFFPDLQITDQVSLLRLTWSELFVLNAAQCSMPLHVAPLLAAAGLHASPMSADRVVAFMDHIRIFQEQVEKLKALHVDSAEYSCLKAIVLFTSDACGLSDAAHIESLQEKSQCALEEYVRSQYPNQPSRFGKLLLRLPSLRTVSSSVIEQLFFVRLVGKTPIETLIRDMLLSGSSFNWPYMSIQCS

RARA LBD = target: T2, RARA LBD (Homo sapiens, UniProt P10276); assay: Metabolite pull-down with FLAG-tagged control LBD and LC-MS; format: binding; conditions: C18+ mode; 500 nM all-trans-retinoic acid in medium; p-value 0.01
T2 sequence (P10276 183-417 limits assumed): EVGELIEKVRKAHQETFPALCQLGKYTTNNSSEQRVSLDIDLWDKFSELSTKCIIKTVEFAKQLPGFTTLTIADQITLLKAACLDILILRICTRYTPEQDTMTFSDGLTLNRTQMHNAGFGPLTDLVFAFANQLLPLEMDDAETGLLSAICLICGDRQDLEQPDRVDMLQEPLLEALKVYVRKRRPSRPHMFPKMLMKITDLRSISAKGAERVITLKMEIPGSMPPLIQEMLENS

NR2F2 [5] = conditions: at high concentrations; ref Kruse et al., 2008; cited from earlier work
NR2F1/2 = conditions: read-out: Kd for NR2F1/2; ref Kruse et al., 2008; cited from earlier work
[6] = target: fluorescein-labeled SRC2-2 peptide; assay: fluorescence polarisation
[7] = target: fluorescein-labeled SRC2-2 peptide; assay: fluorescence polarisation; remark: listed apart in the source
[8] = target: fluorescein-labeled SRC2-2 peptide; assay: fluorescence polarisation; remark: listed apart in the source
[9] = 1 µM from day 1, WT, day 6, bulk RNA-seq

NR2F1(LBD)-GAL4(DBD) fusion protein, sequence (P04386 1-147 partner limits assumed, one chain of several): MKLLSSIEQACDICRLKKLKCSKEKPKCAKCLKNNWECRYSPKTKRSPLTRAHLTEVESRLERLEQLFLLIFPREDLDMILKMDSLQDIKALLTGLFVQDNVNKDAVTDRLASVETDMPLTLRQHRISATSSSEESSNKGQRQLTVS

Molecule: CCC/C=C\CCCCCCCCCC[C@@H](O)[C@H](C)N [1-deoxySO-14Z, 1-deoxysphingosine (14Z)]
- cardiac development in embryo cultures [1]: partially rescued
- gene expression in DKO cultures [2]: minimally affected
- fraction of TNNT2+ cells in DKO cultures ([2]; 1.5 µM from day 3): did not increase
- number of viable cells in Sptlc2 deleted cultures (mouse LECs; 4OH-TMX, medium with D-erythroSO, Figure S3C): restored
- other lymphatic endothelial markers (LYVE1 and NR2F2) (mouse LECs; within 24 hours after 4OH-TMX): no effects were observed
- PROX1 levels in LECs (mouse LECs; within 24 hours after 4OH-TMX, versus vehicle): partially restored

Molecule: CCCCCCCCCCCCC/C=C/[C@@H](O)[C@H](C)N [1-deoxysphingosine]
- fraction of TNNT2+ cells in WT cultures ([2]; WT, 1.5 µM from day 3, FACS day 9): increased
- number of genes decreased by >2-fold versus vehicle ([2]; WT, day 9): 464
- number of genes increased by >2-fold versus vehicle ([2]; WT, day 9): 265

- activity of the NR2F1(LBD)-GAL4(DBD) fusion protein [3]: inhibited
Molecule: COc1ccc(O)c2ccccc12 [4-methoxy-1-naphthol]

Molecule: CCCCCCCCCCCCC/C=C/[C@@H](O)[C@@H](N)CO [D-erythroSO, D-erythro-sphingosine]
- gene expression in DKO cultures [2]: minimally affected
- fraction of TNNT2+ cells in DKO cultures ([2]; 1.5 µM from day 3): did not increase

Molecule: CCCCCCC(=O)CCCCCC/C=C/C[C@@H](O)[C@H](O)[C@@](N)(CO)C(=O)O [myriocin]
- NR2F2 reporter activity (NR2F2 [4]): partially suppress
- cell viability (HEK-293FT cells): without loss of cell viability
- number of downregulated genes versus vehicle [2, 9]: 850
- number of upregulated genes versus vehicle [2, 9]: 1121

- metabolites with exact masses detected in the NR2F1 samples (NR2F1 LBD): no such metabolites were detected
- enrichment in RARA but not NR2F1 samples (RARA LBD): 14.76 fold
Molecule: CC1=C(/C=C/C(C)=C/C=C/C(C)=C/C(=O)O)C(C)(C)CCC1 [retinoic acid, all-trans retinoic acid]
- agonist activity on NR2F2 (NR2F2 [5]): weak agonist
- Kd (NR2F1/2): 26 µM

- Kd [6]: 0.068 µM
- Kd [7]: > 0.3 µM
- Kd [8]: > 0.3 µM
Molecule: NR2F1/2-LBD
